High-throughput results as filed in PubChem.
OX1R antag-1 – blocks the human orexin 1 receptor; O43613; OX1R-expressing cells, FRET antagonist read-out; inhibition, % at 6.6 µM; hit rate 1.8% among 330,000; AID 485270; in the data active = inhibition mostly above about 38%, no sharp cut-off; inactive = mostly below about 40%
Target sequence (O43613 whole entry, looked up): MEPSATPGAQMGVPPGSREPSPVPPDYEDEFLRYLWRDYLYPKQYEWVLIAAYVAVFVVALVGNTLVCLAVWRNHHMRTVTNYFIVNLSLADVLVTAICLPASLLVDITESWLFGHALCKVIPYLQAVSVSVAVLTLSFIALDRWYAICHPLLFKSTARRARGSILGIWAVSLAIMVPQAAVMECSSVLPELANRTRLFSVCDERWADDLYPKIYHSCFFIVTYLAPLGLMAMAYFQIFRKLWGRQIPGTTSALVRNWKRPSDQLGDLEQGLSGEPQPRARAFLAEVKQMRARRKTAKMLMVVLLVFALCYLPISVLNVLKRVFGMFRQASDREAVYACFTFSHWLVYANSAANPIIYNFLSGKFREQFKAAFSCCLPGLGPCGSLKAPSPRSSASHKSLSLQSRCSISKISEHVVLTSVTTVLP
CHO-K1 Ca antag – nonselective inhibitor or artifact in parental CHO-K1 cells; AID 602250; ATP-induced calcium, Fluo-8 fluorescence; hit rate 0.6% among 360,000; inhibition, % at 3 µM;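 active = inhibition above a per-plate cutoff, the plate's mean sample inhibition plus 3 SD, cut at about 24% in these data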
CHO parental Ca – counter-screen: ATP calcium response change in parental CHO cells. parental CHO-K1, ATP-induced calcium, Fluo-8 fluorescence. inhibition, % at 5.6 µM. hit rate 0.63% among 330,000. AID 463079;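 active = inhibition above that plate's mean sample inhibition plus 3 SD, cut at about 26% in these data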
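Assay system: parental CHO cells; Read-out basis: percent inhibition of ATP-evoked calcium rise, normalized to controls; Benchmarks: ATP and no-ATP DMSO wells; Compound dosing: single nominal dose of 5.6 µM per compound; Signal: Fluo-8 calcium dye fluorescence; Also added: ATP as calcium-mobilizing challenge; Repeats: singlicate.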
M1 PAM parental – counter-screen for M1 PAMs: effect in parental CHO-K1 cells; ATP EC20, Fluo-8 calcium fluorescence; 0% at ATP EC20, 100% at ATP max; activation, % at 3 µM; hit rate 0.02% among 360,000; AID 602247;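 active = activation above the run cutoff, the mean activation of all test compounds plus 3 SD, cut at about 40% in these data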;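 note: peak over basal fluorescence ratio in a 140 s read after ATP addition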
OX1R antag-2 – antagonists of human orexin 1 receptor | AID 434989 | hit rate 0.43% among 330,000 | inhibition, % at 5 µM | CHO/OX1R cells, Fluo-8 calcium fluorescence, orexin A | O43613;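 active = inhibition above its plate's threshold, mean inhibition of all tested compounds on the plate plus 3 SD, cut at about 37% in these data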
M1 ag parental – M1 agonist counterscreen hit in parental CHO-K1 cells | activation, % at 3 µM | AID 602248 | hit rate 0.48% among 360,000 | Fluo-8 calcium fluorescence; scaled to maximal ATP response, vehicle zero; in the data active = activation above about 15%;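 note: untransfected CHO-K1 host cells lacking M1 receptor as counterscreen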
OX1R Ca confirm – OX1R (human) antagonism, confirmed | CHO/OX1R cells, orexin A calcium Fluo-8 fluorescence | inhibition, % at 5 µM | shares compounds with OX1R antag-2 | hit rate 38% among 1,100; in the data active = inhibition above about 29%
CHO Ca triplic – counter-screen: parental CHO calcium response change, triplicate; shares compounds with OX1R antag-2; parental CHO-K1, ATP-induced calcium, Fluo-8 fluorescence; inhibition, % at 5.6 µM; hit rate 9.3% among 1,100;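 active = inhibition above a per-plate limit, the mean inhibition of that plate's test compounds plus 3 SD, cut at about 25% in these data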
OX1R HTRF conf – OX1R (human) antagonism, HTRF confirmed | shares compounds with OX1R antag-1 | OX1R-expressing cells, HTRF antagonist assay | inhibition, % at 6.6 µM | hit rate 49% among 1,800; in the data active = inhibition above about 55%;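 note: CHO cells expressing OX1R stimulated with orexin A at about EC80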
CHO-K1 HTRF – signal in parental CHO-K1 cells, OX1R antagonist counter-screen; shares compounds with OX1R antag-1; HTRF counterscreen; inhibition, % at 6.6 µM; hit rate 48% among 1,800; in the data active = inhibition above about 17%
Of the large screens only hits and unclear results are named; the others gave an inactive call (follow-up assays come after a bar, where shown). Sampled rows, rich in hits. Any-hit rate of the full collection: about 2.9%.

COc1cccc(-c2nc(CS(=O)(=O)CC(=O)Nc3cccc(C)c3C)c(C)o2)c1	none
COc1ccc2[nH]cc(/C=C/C(=O)c3ccccc3)c2c1	OX1R antag-1 59.2 | OX1R Ca confirm inactive | CHO Ca triplic inactive | OX1R HTRF conf inactive | CHO-K1 HTRF inactive
CCc1sc(C(=O)Nc2ccc3nc(C)sc3c2)cc1C	OX1R antag-1 81.4, OX1R antag-2 64.9 | OX1R Ca confirm 52.8 | CHO Ca triplic inactive | OX1R HTRF conf 89.9 | CHO-K1 HTRF inactive
COC1=CC(=O)C=C(OC)C1=O	none (no result: OX1R antag-1, CHO parental Ca, OX1R antag-2)
COc1ccccc1CCC(=O)OCC(=O)c1c(N)n(CC(C)C)c(=O)n(C)c1=O	OX1R antag-1 49, M1 ag parental 17 | OX1R Ca confirm 40 | CHO Ca triplic inactive | OX1R HTRF conf inactive | CHO-K1 HTRF inactive
CN(CC(=O)Nc1nc2ccccc2s1)S(=O)(=O)c1ccc(Br)cc1	OX1R antag-1 48.2, OX1R antag-2 69.5 | OX1R Ca confirm inactive | CHO Ca triplic inactive | OX1R HTRF conf inactive | CHO-K1 HTRF inactive
CCN(CC(=O)Nc1c(F)cccc1F)C(=O)CN1C(=O)c2ccccc2C1=O	none
Cc1cc(C(=O)CN2C(=O)NC3(CCCc4sccc43)C2=O)c(C)n1-c1ccccc1 (stereo not drawn)	OX1R antag-1 85.2, OX1R antag-2 38.3 | OX1R Ca confirm 34.8 | CHO Ca triplic inactive | OX1R HTRF conf 79.8 | CHO-K1 HTRF inactive
C#CCN(C[C@@H]1[C@@H](OC(=O)NCc2ccccc2F)[C@@H](OC(=O)NCc2ccccc2F)CN(C(=O)OC(C)C)N1C(=O)OC(C)C)S(=O)(=O)c1ccc(C)cc1	none (no result: OX1R antag-1, CHO parental Ca, OX1R antag-2)
O=C1c2cccc3cccc(c23)C(=O)N1c1ccc(O)cc1	none
O=C(Nc1cccc(-c2nc3ccccc3s2)c1)c1ccc2c(c1)OCO2	OX1R antag-1 86.7, OX1R antag-2 44.2 | OX1R Ca confirm inactive | CHO Ca triplic inactive | OX1R HTRF conf 94.1 | CHO-K1 HTRF inactive
COc1ccc(-n2nc(C(=O)NCC(=O)NCCC3=CCCCC3)c3ccccc3c2=O)c(OC)c1	none
CCC(=O)c1ccc(OCC(=O)OC(C)C(=O)NCc2ccc3c(c2)OCO3)cc1 (stereo not drawn)	none
CCN(CC)P(=O)(Nc1cccc(C(F)(F)F)c1)c1ccc(N(C)C)cc1NC(=O)c1ccco1 (stereo not drawn)	OX1R antag-1 82.0, OX1R antag-2 87.2 | OX1R Ca confirm 64.5 | CHO Ca triplic inactive | OX1R HTRF conf 86.1 | CHO-K1 HTRF inactive
O=C(Nc1nccs1)c1ccc(-c2ccc(F)c(Cl)c2)o1	OX1R antag-1 97.4, OX1R antag-2 47.3 | OX1R Ca confirm inactive | CHO Ca triplic inactive | OX1R HTRF conf 71.8 | CHO-K1 HTRF inactive
CCN(CC)c1ccc(NC(=O)Cn2c(C(C)NC(=O)c3ccccc3)nc3ccccc32)cc1 (stereo not drawn)	OX1R antag-1 92.7, OX1R antag-2 53.7 | OX1R Ca confirm 61.5 | CHO Ca triplic inactive | OX1R HTRF conf 88.2 | CHO-K1 HTRF inactive
CCSC1=C(C#N)C(c2ccccc2Cl)C(C(=O)c2cccs2)C(O)(C(F)(F)F)N1 (stereo not drawn)	OX1R antag-1 95.2, OX1R antag-2 94.5 | OX1R Ca confirm 77.2 | CHO Ca triplic inactive | OX1R HTRF conf 89.0 | CHO-K1 HTRF inactive
CCc1nnc(N2C(=O)c3ccc(Oc4ccc([N+](=O)[O-])cc4)cc3C2=O)s1	none
CCn1c(Cn2nnc(-c3ccccc3)n2)nnc1SCC(=O)Nc1ccccc1	OX1R antag-1 50.0 | OX1R Ca confirm inactive | CHO Ca triplic inactive | OX1R HTRF conf 56.0 | CHO-K1 HTRF inactive
O=C1c2ccccc2S(=O)(=O)N1CCOc1ccccc1	none
COc1cccc(NC(=O)c2ccc(C(=O)c3ccccc3)o2)c1	OX1R antag-1 99.9, OX1R antag-2 53.1 | OX1R Ca confirm 33.2 | CHO Ca triplic inactive | OX1R HTRF conf 78.3 | CHO-K1 HTRF inactive
O=C(Nc1ccc(Cl)c(C(F)(F)F)c1)[C@@H]1CC=C[C@@H]2CCN(Cc3ccc(Cl)c(Cl)c3)C(=O)[C@@H]21	none
c1coc(CNc2nc3nonc3nc2NCc2ccco2)c1	OX1R antag-1 73 | OX1R Ca confirm inactive | CHO Ca triplic inactive | OX1R HTRF conf inactive | CHO-K1 HTRF inactive
Cc1c(C(=O)Nc2ccc(N3CCOCC3)cc2)oc2ccccc12	OX1R antag-1 99.7, OX1R antag-2 73.2 | OX1R Ca confirm 73.4 | CHO Ca triplic inactive | OX1R HTRF conf 90.1 | CHO-K1 HTRF inactive
COc1ccc(/C=C/c2nc(N)nc(-c3ccccc3O)n2)cc1OC	OX1R antag-1 86.7, OX1R antag-2 63.1 | OX1R Ca confirm 69.5 | CHO Ca triplic inactive | OX1R HTRF conf 91.8 | CHO-K1 HTRF inactive
Cc1cc(O)cc2c(=O)c3ccccc3sc12	OX1R antag-1 86.2, OX1R antag-2 52.3 | OX1R Ca confirm 55.9 | CHO Ca triplic inactive | OX1R HTRF conf 92.0 | CHO-K1 HTRF inactive
CC1CN(C(C)C(=O)NC(c2ccccc2)c2ccccc2)CC(C)O1 (stereo not drawn)	none
COc1cccc(N/N=C(\C#N)S(=O)(=O)C(C)(C)C)c1	none
c1ccc2nc3c(nc2c1)CCCC3	none
CCOc1ccc2nc(NC(=O)C3=NN(c4ccccc4)C(=O)CC3)sc2c1	none
COc1ccc(CN(C(=O)CN2C(=O)C(C)Oc3ccccc32)C2CCCC2)c(OC)c1 (stereo not drawn)	OX1R antag-1 83.7, OX1R antag-2 59.0 | OX1R Ca confirm inactive | CHO Ca triplic inactive | OX1R HTRF conf 76.7 | CHO-K1 HTRF inactive
COc1ccc(-c2[nH]ncc2N=Nc2ccccc2)cc1	OX1R antag-1 98.2 | OX1R Ca confirm inactive | CHO Ca triplic inactive | OX1R HTRF conf inactive | CHO-K1 HTRF inactive
CSC1=NSC2=NC(=O)/C(=C/c3coc4ccccc4c3=O)C(=N)N12	OX1R antag-1 77.7, CHO-K1 Ca antag 34.7, OX1R antag-2 65.9, M1 ag parental 45.4 | OX1R Ca confirm inactive | CHO Ca triplic inactive | OX1R HTRF conf inactive | CHO-K1 HTRF inactive
CNC(=O)c1nc(C)n(-c2ccc([N+](=O)[O-])cc2)n1	none
O=C(COC(=O)c1cc(-c2ccc(Cl)s2)nc2ccccc12)NCc1ccco1	OX1R antag-1 56.1 | OX1R Ca confirm inactive | CHO Ca triplic inactive | OX1R HTRF conf 74.2 | CHO-K1 HTRF inactive
CN1CCN(C(=O)c2ccc(S(=O)(=O)Nc3ccccc3)cc2)CC1	none
